Assay results from paper PMC5795597 (Journal of medicinal chemistry, 2017).

Columns and labels:
[1] = In vitro plasma stability / metabolite identification; format: in vitro ADME; details: 10 μM, 37 °C, 60 min incubation
In short: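 Mouse plasma was spiked at 10 μM and shaken at 37 °C. Triplicate aliquots at 0 and 60 min were quenched with 2 volumes of ice-cold acetonitrile containing 5 μM losartan, then centrifuged at 12000g for 10 min. Supernatant was diluted 1:1 with water. Parent loss and metabolites were tracked by C18 LC–ESI-TOF MS.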

[2] = cited from earlier work
[3] = Stability under GCPII enzyme assay conditions; format: physicochemical; details: 30 m in aqueous buffer; pH 8.0
rhGCPII = rhGCPII (Homo sapiens, UniProt Q04609); test: GCPII radioenzymatic inhibition assay with 3H-NAAG; format: biochemical; details: relative to compound 1
In short: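 Recombinant human GCPII was started with a mix of 0.31 μM NAAG plus 15 nM 3H-NAAG (concentrations in the added mix). After 20 min, the reaction was stopped with 200 mM potassium phosphate, 50 mM EDTA and 2 mM β-mercaptoethanol, pH 7.4. Released glutamate was isolated by ion exchange and counted by scintillation. IC50 was fitted from inhibition curves.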

[4] = Plasma levels of 1 after single oral dose in mice; format: in vivo, mouse; details: dose equivalent of 10 mg/kg of 1, plasma 30 min after administration
In short: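 Male CD-1 mice (25–30 g) got a single oral dose of 10 mg/kg parent equivalent in 50 mM HEPES-buffered saline, pH 7.4, made the same day. At 30 min, mice were killed with pentobarbital and blood taken by cardiac puncture into heparin. Plasma (200g, 15 min; stored −80 °C) was assayed by C18 LC-MS/MS, parent transition 279.986 > 203.066/247.173, losartan internal standard. Mean ± SEM, n = 3.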

[5] = tested on: rat chronic constriction injury model of neuropathic pain; test: Chronic constrictive injury; format: in vivo; details: rat CCI
In short: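 Male Sprague–Dawley rats (200–250 g, n = 10–15/group) received four loose chromic gut ligatures, 1 mm apart, on the sciatic nerve. From day 10 post-surgery, hind-paw withdrawal latency to a plantar thermal stimulus was read to 0.1 s (normal response within 15 s). Difference score: nonligated minus ligated. Sessions twice weekly, 3 days apart. Daily oral gavage, 1 h pre-test. Gabapentin 50/100 mg/kg po as control. Student's t-test.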

Chain of rhGCPII (Q04609 whole entry): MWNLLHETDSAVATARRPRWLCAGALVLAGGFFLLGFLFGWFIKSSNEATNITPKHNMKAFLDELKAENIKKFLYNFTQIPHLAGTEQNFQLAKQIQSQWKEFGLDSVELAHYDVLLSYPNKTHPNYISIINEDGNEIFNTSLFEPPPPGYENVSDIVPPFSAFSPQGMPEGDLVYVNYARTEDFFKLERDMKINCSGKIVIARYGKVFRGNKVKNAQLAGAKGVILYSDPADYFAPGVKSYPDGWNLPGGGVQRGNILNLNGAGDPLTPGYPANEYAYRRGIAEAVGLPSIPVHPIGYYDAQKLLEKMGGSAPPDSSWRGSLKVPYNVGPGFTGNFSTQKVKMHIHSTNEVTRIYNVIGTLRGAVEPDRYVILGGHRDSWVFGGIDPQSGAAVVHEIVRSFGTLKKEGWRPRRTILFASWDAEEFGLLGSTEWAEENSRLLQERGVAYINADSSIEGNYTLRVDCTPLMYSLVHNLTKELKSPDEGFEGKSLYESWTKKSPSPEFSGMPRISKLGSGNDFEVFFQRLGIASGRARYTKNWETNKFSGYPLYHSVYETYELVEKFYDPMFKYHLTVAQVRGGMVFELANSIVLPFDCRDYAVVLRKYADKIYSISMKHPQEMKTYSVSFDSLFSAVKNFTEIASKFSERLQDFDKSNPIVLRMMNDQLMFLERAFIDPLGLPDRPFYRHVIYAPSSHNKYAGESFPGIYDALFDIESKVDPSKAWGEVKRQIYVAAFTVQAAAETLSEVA

Compound | stability / bioconversion in mouse plasma (in words) [1] | plasma levels of 1 following oral administration of prodrug (in words) [4] | also measured
O=C(CCC(Cc1ccc(C(=O)O)cc1)C(=O)O)NO (stereo not drawn) [Compound 1, 4-Carboxy-α-[3-(hydroxyamino)-3-oxopropyl]-benzenepropanoic acid] | completely stable |  | distribution to sciatic nerves (in words) [2]: good distribution to sciatic nerves
Cc1oc(=O)oc1CONC(=O)CCC(Cc1ccc(C(=O)O)cc1)C(=O)O (stereo not shown) [Compound 17, 4-(2-Carboxy-5-(((5-methyl-2-oxo-1,3-dioxol-4-yl)methoxy)-amino)-5-oxopentyl)benzoic Acid] |  | equal or higher | stability under GCPII enzyme assay conditions (in words) [3]: partial hydrolysis to 1; fold less potency compared to 1 (GCPII inhibition) (rhGCPII): 12 fold
CC(=O)Oc1ccc(CONC(=O)CCC(Cc2ccc(C(=O)O)cc2)C(=O)O)cc1 (stereo not shown) [Compound 12, 4-(5-(((4-Acetoxybenzyl)oxy)amino)-2-carboxy-5-oxopentyl)-benzoic Acid] | complete conversion of prodrug 12 to 1 | equal or higher | effect on absolute latency of the sham operated side ([5]; 4.6 mg/kg/day po): no significant effect; first day of significantly reduced thermal hyperalgesia ([5]; 12 at 4.6 mg/kg/day po (3 mg/kg equivalent of 1)): 4 days
CC(=O)Oc1ccc(CONC(=O)CCC(Cc2ccc(C(=O)OCOC(=O)OC(C)C)cc2)C(=O)O)cc1 (stereo not shown) [Compound 30, 5-(((4-Acetoxybenzyl)oxy)amino)-2-(4-((((isopropoxycarbonyl)-oxy)methoxy)carbonyl)benzyl)-5-oxopentanoic Acid] | completely hydrolyzed |  | 
CCOC(=O)c1ccc(CC(CCC(=O)NOCc2ccc(OC(C)=O)cc2)C(=O)O)cc1 (stereo not shown) [Compound 23, 5-(((4-Acetoxybenzyl)oxy)amino)-2-(4-(ethoxycarbonyl)benzyl)-5-oxopentanoic Acid] | not converted into 1 |  | 
CC(=O)ONC(=O)CCC(Cc1ccc(C(=O)O)cc1)C(=O)O (stereo not shown) [Compound 7, 4-(5-(Acetoxyamino)-2-carboxy-5-oxopentyl)benzoic Acid] |  | equal or higher | 
NCC1(CC(=O)O)CCCCC1 [gabapentin, reference compound] |  |  | reversal of allodynia (positive control) ([5]; 100 mg/kg po daily, maintained throughout the dosing period): significantly reversed allodynia
